Experiments:
Assay type in all cases: ADME, organism-based
[1] = system: Rattus norvegicus; experiment: Distribution of radioactivity in kidney tissues of Sprague-Dawley rats after 30 min injection by intravenously; value ranges from 1.56-1.83; details: in vivo, iv, 0.5 h
[2] = system: Rattus norvegicus; experiment: Distribution of radioactivity in heart tissues of Sprague-Dawley rats after 15 min injection by intravenously; value ranges from 0.89-1.24; details: in vivo, iv, 0.25 h
Outline: (§1)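 Female Sprague-Dawley rats, 10–12 weeks old (170–200 g), fed ad libitum. The ¹²⁵I-labelled agent was dissolved in minimal Me2SO, diluted with saline to a final 20% Me2SO, filtered (0.22 μm), and injected into a lateral tail vein under ether anaesthesia. Tissues were counted against samples of the injected solution and expressed as % injected dose/g (mean, range). Brain/blood ratio is from the means.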

[3] = system: Rattus norvegicus; experiment: Distribution of radioactivity in liver tissues of Sprague-Dawley rats after 15 min injection by intravenously; value ranges from 2.43-2.92; details: in vivo, iv, 0.25 h
[4] = system: Rattus norvegicus; experiment: Distribution of radioactivity in blood tissues of Sprague-Dawley rats after 5 min injection by intravenously; value ranges from 1.38-1.5; details: in vivo, iv; outline: as §1
[5] = system: Rattus norvegicus; experiment: Distribution of radioactivity in heart tissues of Sprague-Dawley rats after 5 min injection by intravenously; value ranges from 1.24-1.46; details: in vivo, iv
[6] = system: Rattus norvegicus; experiment: Distribution of radioactivity in lung tissues of Sprague-Dawley rats after 5 min injection by intravenously; value ranges from 1.35-1.74; details: in vivo, iv
[7] = Brain to blood ratio in Sprague-Dawley rats after 30 min injection by intravenously; details: rat, brain and blood, iv; outline: as §1
[8] = Brain to blood ratio in Sprague-Dawley rats after 60 min injection by intravenously; details: rat, brain and blood, iv; outline: as §1
[9] = system: Rattus norvegicus; experiment: Distribution of radioactivity in brain tissues of Sprague-Dawley rats after 5 min injection by intravenously; value ranges from 0.28-0.37; details: in vivo, iv; outline: as §1
[10] = system: Rattus norvegicus; experiment: Distribution of radioactivity in heart tissues of Sprague-Dawley rats after 30 min injection by intravenously; value ranges from 0.75-1.03; details: in vivo, iv, 0.5 h; outline: as §1
[11] = system: Rattus norvegicus; experiment: Distribution of radioactivity in liver tissues of Sprague-Dawley rats after 5 min injection by intravenously; value ranges from 2.98-3.22; details: in vivo, iv
[12] = system: Rattus norvegicus; experiment: Distribution of radioactivity in blood tissues of Sprague-Dawley rats after 60 min injection by intravenously; value ranges from 0.54-0.63; details: in vivo, iv, 1 h; outline: as §1
[13] = system: Rattus norvegicus; experiment: Distribution of radioactivity in liver tissues of Sprague-Dawley rats after 60 min injection by intravenously; value ranges from 1.12-1.44; details: in vivo, iv, 1 h
[14] = system: Rattus norvegicus; experiment: Distribution of radioactivity in brain tissues of Sprague-Dawley rats after 15 min injection by intravenously; value ranges from 0.20-0.25; details: in vivo, iv, 0.25 h; outline: as §1
[15] = system: Rattus norvegicus; experiment: Distribution of radioactivity in heart tissues of Sprague-Dawley rats after 60 min injection by intravenously; value ranges from 0.64-0.86; details: in vivo, iv, 1 h
[16] = system: Rattus norvegicus; experiment: Distribution of radioactivity in blood tissues of Sprague-Dawley rats after 30 min injection by intravenously; value ranges from 0.73-0.85; details: in vivo, iv, 0.5 h; outline: as §1
[17] = system: Rattus norvegicus; experiment: Distribution of radioactivity in lung tissues of Sprague-Dawley rats after 15 min injection by intravenously; value ranges from 1.05-1.5; details: in vivo, iv, 0.25 h
[18] = system: Rattus norvegicus; experiment: Distribution of radioactivity in kidney tissues of Sprague-Dawley rats after 5 min injection by intravenously; value ranges from 3.18-4.74; details: in vivo, iv
[19] = Brain to blood ratio in Sprague-Dawley rats after 5 min injection by intravenously; details: rat, brain and blood, iv; outline: as §1
[20] = system: Rattus norvegicus; experiment: Distribution of radioactivity in lung tissues of Sprague-Dawley rats after 30 min injection by intravenously; value ranges from 0.86-1.13; details: in vivo, iv, 0.5 h
[21] = system: Rattus norvegicus; experiment: Distribution of radioactivity in kidney tissues of Sprague-Dawley rats after 60 min injection by intravenously; value ranges from 1.17-1.48; details: in vivo, iv, 1 h
[22] = system: Rattus norvegicus; experiment: Distribution of radioactivity in lung tissues of Sprague-Dawley rats after 60 min injection by intravenously; value ranges from 0.61-0.86; details: in vivo, iv, 1 h
[23] = system: Rattus norvegicus; experiment: Distribution of radioactivity in blood tissues of Sprague-Dawley rats after 15 min injection by intravenously; value ranges from 0.97-1.12; details: in vivo, iv, 0.25 h; outline: as §1
[24] = Brain to blood ratio in Sprague-Dawley rats after 15 min injection by intravenously; details: rat, brain and blood, iv; outline: as §1
[25] = system: Rattus norvegicus; experiment: Distribution of radioactivity in liver tissues of Sprague-Dawley rats after 30 min injection by intravenously; value ranges from 1.77-2.08; details: in vivo, iv, 0.5 h
[26] = system: Rattus norvegicus; experiment: Distribution of radioactivity in kidney tissues of Sprague-Dawley rats after 15 min injection by intravenously; value ranges from 2.24-3.12; details: in vivo, iv, 0.25 h
[27] = system: Rattus norvegicus; experiment: Distribution of radioactivity in brain tissues of Sprague-Dawley rats after 30 min injection by intravenously; value ranges from 0.17-0.20; details: in vivo, iv, 0.5 h; outline: as §1
[28] = system: Rattus norvegicus; experiment: Distribution of radioactivity in brain tissues of Sprague-Dawley rats after 60 min injection by intravenously; value ranges from 0.15-0.19; details: in vivo, iv, 1 h; outline: as §1

Q: For `CN1C=CCC(C(=O)NCCc2ccc([125I])cc2)=C1`, which Distribution [1] is on record?
A: 1.72%

Q: And the Distribution [2]?
A: 1.08%

Q: And the Distribution [3]?
A: 2.63%

Q: And the Distribution [4]?
A: 1.42%

Q: What about the Distribution [5] of the same molecule?
A: 1.37%

Q: And the Distribution [6]?
A: 1.48%

Q: And the Kp at 0.5 h [7]?
A: 0.23

Q: What about the Kp at 1 h [8] of the same molecule?
A: 0.29

Q: And the Distribution [9]?
A: 0.32%

Q: What about the Distribution [10] of the same molecule?
A: 0.86%

Q: And the Distribution [11]?
A: 3.1%

Q: What about the Distribution [12] of the same molecule?
A: 0.57%

Q: And the Distribution [13]?
A: 1.24%

Q: What about the Distribution [14] of the same molecule?
A: 0.22%

Q: What about the Distribution [15] of the same molecule?
A: 0.72%

Q: And the Distribution [16]?
A: 0.77%

Q: What about the Distribution [17] of the same molecule?
A: 1.2%

Q: And the Distribution [18]?
A: 4.19%

Q: What about the Kp at 5 min [19] of the same molecule?
A: 0.22

Q: What about the Distribution [20] of the same molecule?
A: 0.97%

Q: What about the Distribution [21] of the same molecule?
A: 1.28%

Q: And the Distribution [22]?
A: 0.66%

Q: What about the Distribution [23] of the same molecule?
A: 1.03%

Q: And the Kp at 0.25 h [24]?
A: 0.21

Q: What about the Distribution [25] of the same molecule?
A: 1.89%

Q: And the Distribution [26]?
A: 2.54%

Q: What about the Distribution [27] of the same molecule?
A: 0.18%

Q: And the Distribution [28]?
A: 0.17%
